We go through one compound from ChEMBL document CHEMBL5705892, “MK-2206, an allosteric Akt inhibitor, enhances antitumor efficacy by standard chemotherapeutic agents or molecular targeted drugs in vitro and in vivo” (Mol Cancer Ther, 2010).

Structures are written as SMILES. Calls of active or inactive are those of the source. The rule behind the calls is not given here.

In data set [1] the test system is NCI-H460. The data set can be described thus: Synergistic antiproliferative activity against human NCI-H460 cells assessed as combination index at ED75 measured after 72 hrs in presence of erlotinib by celltiter-glo assay. In kind it is functional. For orientation: Cellular ATP, detected with luciferase, serves as a proxy for viable cell number.
In data set [2] the test system is HCC1954. The data set can be described thus: Synergistic antiproliferative activity against human HCC1954 cells assessed as combination index at ED75 measured after 72 hrs in presence of lapatinib by celltiter-glo assay. In kind it is functional. The procedure, abridged:
(§1)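 Cells grown in RPMI 1640 with 10% heat-inactivated FBS at 37°C, 5% CO₂. Seeded at 2 to 3 × 10³ per well; drugs added 24 h later. […] Viability read as cellular ATP by CellTiter-Glo. CI calculated by Chou–Talalay from median-effect plots at ED50, ED75 and ED90.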

Data set [3] concerns SK-BR-3. The data set can be described thus: Synergistic antiproliferative activity against human SK-BR-3 cells assessed as combination index at ED90 measured after 72 hrs in presence of lapatinib by celltiter-glo assay. It is filed as functional.
The nature of data set [4]: Toxicity in human NCI-H292 cells xenografted CD-1 mouse assessed as weight loss at 120 mg/kg, po administered 3 times per week for 2 weeks starting 2 hrs post-erlotinib treatment and measured on day 16. It is filed as organism-based. As to conditions: in vivo, 384 h, time 16 day. The procedure, abridged: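 Female CD1-nude mice bearing s.c. NCI-H292 tumours (cells in 50% Matrigel/50% PBS, left flank), randomized at mean 0.2 cm³, n=5/group. Body weight monitored; treatment period ended day 16.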
In general terms: A xenograft is tissue or cells of one species grown in another, often human tumour cells in immunodeficient mice.

The subject of data set [5] is SK-OV-3. The data set can be described thus: Synergistic antiproliferative activity against human SK-OV-3 cells assessed as combination index at ED50 measured after 96 hrs in presence of lapatinib by celltiter-glo assay. In kind it is functional.
Data set [6] deals with SK-OV-3. The data set can be described thus: Synergistic antiproliferative activity against human SK-OV-3 cells assessed as combination index at ED75 treated 24 hrs prior to lapatinib and measured after 72 hrs by celltiter-glo assay. In kind it is functional. As to conditions: time 96 hrs.
The subject of data set [7] is HCC1954. The experiment in a line: Synergistic antiproliferative activity against lapatinib pretreated human HCC1954 cells assessed as combination index at ED75 measured after 72 hrs by celltiter-glo assay. In kind it is functional.
The test system of data set [8] is HCC1954. The experiment in a line: Synergistic antiproliferative activity against human HCC1954 cells assessed as combination index at ED90 treated 24 hrs prior to lapatinib and measured after 72 hrs by celltiter-glo assay. It is filed as functional. Particulars: time 96 hrs.
A further data set relates to NCI-N87. The experiment in a line: Synergistic antiproliferative activity against human NCI-N87 cells assessed as combination index at ED90 measured after 96 hrs in presence of lapatinib by celltiter-glo assay. It is filed as functional.
Another data set relates to HCC70. The data set can be described thus: Antitumor activity against human HCC70 cells xenografted in CB17/icr SCID mouse assessed as tumor growth inhibition at 120 mg/kg, po administered 3 times per week for 3 weeks starting 2 hrs post-lapatinib treatment and measured twice a week during compound dosing by caliper method. It is filed as functional, organism-based. The method in brief:
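Female C.B-17/ICR-scid mice were given s.c. HCC70 cells in 50% Matrigel/50% PBS in the left flank. They were randomized at a mean tumor size of 0.2 cm³, n = 5 per group. Lapatinib (distilled water) was given at 100 mg/kg po, 5 d/wk for 3 wk. MK-2206 (30% Captisol) was given at 120 mg/kg po, 3×/wk, 2 h after lapatinib. Calipers twice weekly; volume = […] × 0.5.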

The nature of data set [9]: Toxicity in human SK-OV-3 cells xenografted CB17/icr SCID mouse assessed as body weight loss at 60 to 120 mg/kg, po administered 3 times per week for 2 weeks starting 2 hrs post lapatinib treatment and measured during compound dosing. It is filed as organism-based. Particulars: in vivo, 336 h, dose 60-120 mg/kg. The method in brief:
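SK-OV-3 cells in 50% Matrigel/PBS injected s.c. into flank of female C.B-17/ICR-scid mice; dosing began after 3 wk, randomized at mean tumour 0.13 cm³ (n = 5). Lapatinib 100 mg/kg p.o. in distilled water 5 d/wk for 2 wk; MK-2206 in 30% Captisol p.o. days 0, 2, 4, 7, 9, 11. Body weight and physical signs monitored.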

For another data set, the system named is BT-474. The data set can be described thus: Synergistic antiproliferative activity against human BT-474 cells assessed as combination index at ED90 preincubated for 24 hrs followed by compound washout and subsequent docetaxel addition and measured after 72 hrs by celltiter-glo assay. It is filed as functional. The procedure, abridged:
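Sequential schedule. Cells were seeded at 2 to 3 × 10³ per well in RPMI 1640 with 10% FBS and dosed 24 h after plating. They were exposed to the Akt inhibitor for 24 h, washed free of it, then given docetaxel for a further 72 h. Fixed concentration ratios spanned each agent's IC₅₀. ATP was read by CellTiter-Glo, and Chou–Talalay CI was calculated at ED50, ED75 and ED90.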

A further data set deals with MDA-MB-453. The experiment in a line: Synergistic antiproliferative activity against human MDA-MB-453 cells assessed as combination index at ED50 measured after 72 hrs in presence of docetaxel by celltiter-glo assay. It is filed as functional. The procedure, abridged: as §1
The next data set has as its system MCF7. The experiment in a line: Synergistic antiproliferative activity against human MCF7 cells assessed as combination index at ED50 measured after 72 hrs in presence of docetaxel by celltiter-glo assay. In kind it is functional. The method in brief: as §1
For data set [10], the system named is SK-BR-3. The experiment in a line: Synergistic antiproliferative activity against human SK-BR-3 cells assessed as combination index at ED90 measured after 72 hrs in presence of docetaxel by celltiter-glo assay. It is filed as functional.
The nature of data set [11]: Toxicity in human PC-3 cells xenografted CD1 nude mouse assessed as body weight loss at 120 mg/kg, po administered 3 times per week for 2 weeks measured on day 15. Particulars: in vivo, 360 h, time 15 day. In kind it is organism-based. The procedure, abridged:
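Male CD1-nude mice with s.c. PC-3 tumours (50% Matrigel/50% PBS, left flank), randomized at mean 0.2 cm³, n=5/group, treated from 25 d post-implant. Body weight monitored versus vehicle-only controls.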

The subject of data set [12] is A2780. The data set can be described thus: Synergistic antiproliferative activity against human A2780 cells assessed as combination index at ED50 measured after 72 hrs in presence of carboplatin by celltiter-glo assay. In kind it is functional. The procedure, abridged: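 Cells were seeded at 2–3 × 10³ per well in RPMI 1640 with 10% FBS. At 24 h, MK-2206 and the partner drug were added simultaneously at constant concentration ratios spanning each agent's IC₅₀, for 72 h. Growth was read as cellular ATP by CellTiter-Glo. CI was taken from median-effect plots of each agent alone and in combination (Chou–Talalay), at ED₅₀, ED₇₅ and ED₉₀.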

The subject of data set [13] is NCI-H460. The data set can be described thus: Synergistic antiproliferative activity against human NCI-H460 cells assessed as combination index at ED50 measured after 72 hrs in presence of gemcitabine by celltiter-glo assay. In kind it is functional.
In data set [14] the test system is A2780. The data set can be described thus: Induction of apoptosis in human A2780 cells assessed as increase in caspase-3/7 activity at 0.0625 to 1 uM incubated for 24 hrs prior to addition of carboplatin and measured after 24 hrs by caspase-glo 3/7 assay. In kind it is functional, cell-based. Particulars: dose 0.0625-1 µM.
The test system of data set [15] is A2780. The experiment in a line: Cell cycle arrest in human A2780 cells assessed as increase in accumulation of cells at sub-G1 phase measured after 72 hrs in presence of camptothecin by propidium iodide staining based flow cytometry. In kind it is functional.
A further data set concerns NCI-H1993. The experiment in a line: Synergistic antiproliferative activity against human NCI-H1993 cells assessed as combination index at ED25 to ED90 measured after 72 hrs in presence of gemcitabine by celltiter-glo assay. It is filed as functional.
A further data set concerns NCI-H441. The experiment in a line: Induction of apoptosis in human NCI-H441 cells assessed as fold induction of capsase-3/7 activity measured after 24 to 48 hrs in presence of gemcitabine by caspase-glo 3/7 assay. It is filed as functional. Particulars: time 24-48 hrs.

Consider `Cl.NC1(c2ccc(-c3nc4ccn5c(=O)[nH]nc5c4cc3-c3ccccc3)cc2)CCC1`, for which the CI75 was 0.23 in the data set with NCI-H460 [1], 0.13 in the data set on HCC1954 [2], 0.18 with SK-OV-3 [6] and 0.18 in the data set with HCC1954 [7]. Also, the CI90 is 0.09 with SK-BR-3 [3]; 0.18 in the data set with HCC1954 [8]; 0.18 in the data set on NCI-N87; 1.6 in the data set with BT-474; 0.8 with SK-BR-3 [10]. For the same compound, the Activity result in data set [4] was “Non-Toxic”; in data set [9] it was “Non-Toxic”; in data set [11], “Non-Toxic”; in the data set on A2780 [15], “Dose-Dependent Effect”. The CI50 in the data set on SK-OV-3 [5] was determined as 0.18; in the data set on MDA-MB-453 it was 1.2; with MCF7, 0.7; with A2780 [12], 0.49; in the data set with NCI-H460 [13] it was 0.33. Also, in the data set with HCC70, the TGI result is “Active”. For the same compound, the result with A2780 [14] was inactive. In addition, the CI in the data set with NCI-H1993 worked out at 0.14. The “fold change (FC)” value in the data set with NCI-H441 is given as 2.3.
